Measurements reported in ChEMBL document CHEMBL1124161, “4-Hydroxy-3-quinolinecarboxamides with antiarthritic and analgesic activities” (J Med Chem, 1988).
Calls of active or inactive are those of the source. The calls are words filed in the database; no cut-off is given here.

How the values were obtained:
Mus musculus [1] = test: Analgesic activity against acetic acid induced writhing test in mouse after peroral administration (treatment was 6 hr before testing); format: functional; conditions: po
Outline: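 Groups of 10 female mice (20–22 g), fasted 7 h, dosed orally 6 h before ip injection of 0.2 mL 1% aqueous acetic acid. Stretching and writhing movements counted from minute 5 to 20 after irritant. ED50 evaluated graphically or by computerized least-squares curve fitting.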

Rattus norvegicus [2] = test: Ulcerogenic effect against intestinal ulcer in rats after oral administration; format: functional
Outline: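 Nonfasted male rats (150–180 g) killed 24 h after oral dosing, and intestinal ulcers scored. Ulceration index = (mean degree × rats with ulcers / rats) × 100. ED100 (index 100) determined graphically.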

Rattus norvegicus [3] = test: Antiarthritis activity against adjuvant-induced arthritis in rats after peroral administration; range is (1.9-5.3); format: functional; conditions: po
Outline: (§1)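 Groups of five male Lewis rats, 40–50 days old, given intraplantar injection in right hind paw of 0.6 mg Mycobacterium butyricum in 0.1 mL Bayol 55. Drug given in food from adjuvant day to day 17. Injected and noninjected hind paw volumes measured day 17 against normal controls. ED50 by least-squares curve fitting or Litchfield–Wilcoxon probit.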

Rattus norvegicus [4] = test: Anti-arthritis activity against adjuvant-induced arthritis in rats after peroral administration; format: functional; conditions: Rattus norvegicus, po; read-out: ED50; outline: as §1
Rattus norvegicus [5] = test: Ulcerogenic effect against gastric ulcer in rats after oral administration; format: functional, Stomach
Outline: (§2)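 Groups of eight female rats (120–150 g), fasted 24 h, dosed orally; killed 7 h later and stomachs scored. Ulceration index = (mean ulcer degree × rats with ulcers / number of rats) × 100, ulcers being scores above 0.5. ED100 (index 100, max 300) read graphically.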

Mus musculus [6] = test: Analgesic activity against acetic acid induced writhing test in mouse after peroral administration; format: functional
Cyclooxygenase = biological target: T1, Cyclooxygenase (Bos taurus, UniProt O62664+O62698); test: Inhibition of bovine Prostaglandin G/H synthase in seminal vesicle microsomes in vitro
T1 sequence (O62664 whole entry): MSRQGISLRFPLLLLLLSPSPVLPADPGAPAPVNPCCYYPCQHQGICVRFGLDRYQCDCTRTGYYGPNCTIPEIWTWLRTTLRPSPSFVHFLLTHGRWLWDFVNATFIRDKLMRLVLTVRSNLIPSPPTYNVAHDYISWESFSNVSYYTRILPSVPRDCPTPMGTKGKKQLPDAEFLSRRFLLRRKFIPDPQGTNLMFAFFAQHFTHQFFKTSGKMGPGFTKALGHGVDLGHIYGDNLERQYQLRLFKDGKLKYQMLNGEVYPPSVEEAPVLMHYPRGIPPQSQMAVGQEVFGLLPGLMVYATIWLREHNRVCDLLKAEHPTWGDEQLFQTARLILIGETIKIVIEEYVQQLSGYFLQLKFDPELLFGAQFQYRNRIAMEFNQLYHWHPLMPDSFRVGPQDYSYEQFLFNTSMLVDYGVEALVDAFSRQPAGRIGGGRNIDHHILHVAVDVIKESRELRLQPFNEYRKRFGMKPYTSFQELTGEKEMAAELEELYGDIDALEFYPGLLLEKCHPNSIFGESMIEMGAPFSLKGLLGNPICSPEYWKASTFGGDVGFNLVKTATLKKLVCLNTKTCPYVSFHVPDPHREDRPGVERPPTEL
T1 sequence (O62698 whole entry): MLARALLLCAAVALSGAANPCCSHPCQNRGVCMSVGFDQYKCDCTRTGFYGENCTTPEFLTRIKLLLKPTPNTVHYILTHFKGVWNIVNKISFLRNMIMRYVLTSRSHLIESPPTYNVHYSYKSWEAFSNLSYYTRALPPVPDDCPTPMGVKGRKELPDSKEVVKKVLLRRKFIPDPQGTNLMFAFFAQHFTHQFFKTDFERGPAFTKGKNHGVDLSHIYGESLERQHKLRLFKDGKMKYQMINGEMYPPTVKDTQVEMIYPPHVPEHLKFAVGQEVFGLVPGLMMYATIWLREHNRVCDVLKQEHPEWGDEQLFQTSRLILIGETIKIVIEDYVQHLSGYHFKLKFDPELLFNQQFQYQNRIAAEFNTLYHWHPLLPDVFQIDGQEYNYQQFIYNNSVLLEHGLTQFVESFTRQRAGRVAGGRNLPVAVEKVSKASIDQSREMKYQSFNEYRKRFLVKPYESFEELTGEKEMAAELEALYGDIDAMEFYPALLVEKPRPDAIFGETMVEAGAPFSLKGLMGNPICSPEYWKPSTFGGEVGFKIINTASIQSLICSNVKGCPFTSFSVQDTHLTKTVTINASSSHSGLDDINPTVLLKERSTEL

[7] = biological target: T2, Polyunsaturated fatty acid 5-lipoxygenase (Rattus norvegicus, UniProt P12527); test: Inhibition of 5-lipoxygenase from rat peritoneal neutrophils in vitro
T2 sequence (P12527 whole entry): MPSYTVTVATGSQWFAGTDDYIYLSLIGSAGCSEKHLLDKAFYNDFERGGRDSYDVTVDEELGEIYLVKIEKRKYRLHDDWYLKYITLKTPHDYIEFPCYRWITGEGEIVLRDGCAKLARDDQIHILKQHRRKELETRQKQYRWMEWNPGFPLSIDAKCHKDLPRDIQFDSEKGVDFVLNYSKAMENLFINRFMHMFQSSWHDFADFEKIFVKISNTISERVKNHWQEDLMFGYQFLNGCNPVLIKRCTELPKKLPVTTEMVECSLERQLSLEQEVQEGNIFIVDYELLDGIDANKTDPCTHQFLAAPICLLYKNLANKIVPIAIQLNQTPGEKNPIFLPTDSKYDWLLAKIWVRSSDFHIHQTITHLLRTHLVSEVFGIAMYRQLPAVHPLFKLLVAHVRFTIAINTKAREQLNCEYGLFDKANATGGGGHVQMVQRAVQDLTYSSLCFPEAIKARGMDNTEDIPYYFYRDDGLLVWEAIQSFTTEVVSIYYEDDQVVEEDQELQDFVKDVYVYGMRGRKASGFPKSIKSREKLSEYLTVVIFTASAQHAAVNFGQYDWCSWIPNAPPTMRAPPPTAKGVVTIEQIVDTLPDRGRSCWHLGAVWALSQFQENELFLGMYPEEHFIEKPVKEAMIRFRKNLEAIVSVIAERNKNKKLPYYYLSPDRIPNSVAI

Rattus norvegicus [8] = test: Antiinflammatory activity against carrageenan-induced foot edema in rat after peroral administration; format: functional; conditions: po
Outline: (§3)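 Groups of eight male Sprague-Dawley rats (150–180 g) dosed orally at the time of subplantar injection of 0.5 mg carrageenin. Paw volume difference measured before and 5 h after injection. Expressed as ED40, estimated graphically or by Litchfield–Wilcoxon probit analysis.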

Mus musculus [9] = test: Analgesic activity against acetic acid induced writhing test in mouse after peroral administration; range is (3.2-7.9); format: functional; conditions: po
Rattus norvegicus [10] = test: Antiinflammatory activity against carrageenan-induced foot edema in rat after peroral administration calculated from 4 doses; format: functional; conditions: po; outline: as §3
Rattus norvegicus [11] = test: Ulcerogenic effect against intestinal ulcer in rats after oral administration of 500 mg/kg; IA=Inactive; format: functional, organism-based; design: dose 500 mg/kg
Outline: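 Nonfasted male rats (150–180 g) killed 24 h after oral dosing; intestinal ulcers scored and ulceration index computed from mean ulcer degree times fraction of rats with ulcers ×100; ED100 (index 100) determined graphically.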

Rattus norvegicus [12] = test: (§4) Ulcerogenic effect against gastric ulcer in rat after oral administration; format: functional, Stomach; outline: as §2
Rattus norvegicus [13] = test: Antiinflammatory activity against carrageenan-induced foot edema in rat after peroral administration calculated from at least four doses
Rattus norvegicus [14] = test: as §4; format: functional; conditions: Stomach; outline: as §2
[15] = Mus musculus, po, read-out: ED50

SMILES	ED50 (Mus musculus [1]) [mg/kg]	ED100 (Rattus norvegicus [2]) [mg/kg]	ED50 (Rattus norvegicus [3]) [mg/kg]	ED50 (Rattus norvegicus [4]) [mg/kg]	ED100 (Rattus norvegicus [5]) [mg/kg]	ED50 (Mus musculus [6]; [15]) [mg/kg]	IC50 (Cyclooxygenase) [µM]	IC50 [7] [µM]	ED40 (Rattus norvegicus [8]) [mg/kg]	ED50 (Mus musculus [9]) [mg/kg]	ED40 (Rattus norvegicus [10]) [mg/kg]	ED100 (Rattus norvegicus [11])	ED100 (Rattus norvegicus [12]) [mg/kg]	ED40 (Rattus norvegicus [13]) [mg/kg]	ED50 (Mus musculus [6]) [mg/kg]	ED100 (Rattus norvegicus [14]) [mg/kg]
CC[C@H](N)c1nc2c(C(F)(F)F)cccc2c(O)c1C(=O)Nc1nccs1	30	>100	3.1	5	80	35	1.4	18	10	–	–	–	–	–	–	–
O=C(Nc1nccs1)c1cnc2c(C(F)(F)F)cccc2c1O	–	–	–	–	–	5	2.8	35	–	5	> 100	inactive	>500	–	–	–
O=C(Nc1nccs1)c1c(C(F)(F)F)nc2c(C(F)(F)F)cccc2c1O	–	–	–	3.8	–	0.5	0.4	3	–	–	–	–	–	3.5	0.5	15
